In ChEMBL document CHEMBL1134350, “seco-Cyclothialidines: new concise synthesis, inhibitory activity toward bacterial and human DNA topoisomerases, and antibacterial properties” (J Med Chem, 2001):
In brackets after ≈: the same amount, converted by molar mass.

Key:
DNA topoisomerase II = DNA topoisomerase II (Homo sapiens, UniProt P11388+Q02880); assay: […] human DNA Topoisomerase II; type: protein assay
Procedure, shortened: (§1)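 Human topoisomerase reactions used supercoiled pBR322 (100 ng) with 1 unit enzyme in the supplier's reaction buffer and compounds in DMSO. Incubation was 30 min, stopped with SDS/sucrose dye.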

DNA topoisomerase 1 = target: T1, DNA topoisomerase 1 (Homo sapiens, UniProt P11387); assay: Antibacterial activity against human DNA Topo I.; procedure, shortened: as §1
T1 sequence (P11387 whole entry): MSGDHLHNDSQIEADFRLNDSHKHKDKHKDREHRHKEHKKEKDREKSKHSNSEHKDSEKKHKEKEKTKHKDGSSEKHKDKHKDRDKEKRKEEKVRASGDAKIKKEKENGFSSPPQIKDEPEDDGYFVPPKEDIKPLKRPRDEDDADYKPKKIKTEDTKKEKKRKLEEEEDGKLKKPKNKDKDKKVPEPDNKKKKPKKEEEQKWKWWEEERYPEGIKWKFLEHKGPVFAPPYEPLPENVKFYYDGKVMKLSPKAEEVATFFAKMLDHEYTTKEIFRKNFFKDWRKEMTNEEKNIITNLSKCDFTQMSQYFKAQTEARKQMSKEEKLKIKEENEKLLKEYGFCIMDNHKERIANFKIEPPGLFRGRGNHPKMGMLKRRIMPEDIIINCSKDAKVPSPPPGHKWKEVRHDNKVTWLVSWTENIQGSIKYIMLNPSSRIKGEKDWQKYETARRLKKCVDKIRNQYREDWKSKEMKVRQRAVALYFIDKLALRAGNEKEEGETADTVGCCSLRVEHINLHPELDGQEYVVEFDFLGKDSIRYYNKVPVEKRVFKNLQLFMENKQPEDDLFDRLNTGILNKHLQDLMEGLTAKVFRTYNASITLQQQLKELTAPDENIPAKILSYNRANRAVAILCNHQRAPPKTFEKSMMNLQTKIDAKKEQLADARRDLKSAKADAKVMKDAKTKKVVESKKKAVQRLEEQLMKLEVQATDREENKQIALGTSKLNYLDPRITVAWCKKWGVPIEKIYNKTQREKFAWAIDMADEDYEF

Escherichia coli = assay: Antibacterial activity against Escherichia coli Neumann.; type: functional
Procedure, shortened: (§2)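 Agar dilution MIC on IsoSensitest agar or Mueller Hinton agar with 10% horse blood and IsoVitaleX. Overnight cultures were grown in BHI broth for staphylococci and enterobacteria, or in BHI plus 10% bovine serum for streptococci and enterococci, then diluted 1:100. Compounds were tested at 0.125-64 µg/mL. Plates were incubated aerobically at 37 °C for about 20 h. MIC = first concentration with no visible growth.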

Enterococcus faecium [1] = assay: Antibacterial activity against Enterococcus faecium L4001.; type: functional; procedure, shortened: as §2
Enterococcus faecalis [2] = assay: Antibacterial activity against Enterococcus faecalis 27251.; type: functional; procedure, shortened: as §2
Enterococcus faecalis [3] = assay: Antibacterial activity against Enterococcus faecalis 27253.; type: functional; procedure, shortened: as §2
Klebsiella pneumoniae [4] = assay: Antibacterial activity against Klebsiella pneumoniae 8085.; type: functional; procedure, shortened: as §2
Klebsiella pneumoniae [5] = assay: Antibacterial activity against Klebsiella pneumoniae 63.; type: functional; procedure, shortened: as §2
Proteus mirabilis = assay: Antibacterial activity against Proteus mirabilis 1235.; type: functional; procedure, shortened: as §2
Proteus vulgaris = assay: Antibacterial activity against Proteus vulgaris 1017.; type: functional; procedure, shortened: as §2
Staphylococcus aureus [6] = assay: Antibacterial activity against Staphylococcus aureus 133.; type: functional; procedure, shortened: as §2
Staphylococcus aureus [7] = assay: Antibacterial activity against Staphylococcus aureus 25470.; type: functional; procedure, shortened: as §2
Staphylococcus aureus [8] = assay: Antibacterial activity against Staphylococcus aureus 25701.; type: functional; procedure, shortened: as §2
Staphylococcus aureus [9] = assay: Antibacterial activity against Staphylococcus aureus 44(25508).; type: functional; procedure, shortened: as §2
Staphylococcus aureus [10] = assay: Antibacterial activity against Staphylococcus aureus 48 N.; type: functional; procedure, shortened: as §2
Staphylococcus aureus [11] = assay: Antibacterial activity against Staphylococcus aureus 9TV.; type: functional; procedure, shortened: as §2
[12] = tested on: Staphylococcus saprophyticus; assay: Antibacterial activity against Staphylococcus saprophyticus 2916.; type: functional; procedure, shortened: as §2
Streptococcus pyogenes [13] = assay: Antibacterial activity against Streptococcus pyogenes Wacker.; type: functional; procedure, shortened: as §2
Streptococcus pyogenes [14] = assay: Antibacterial activity against Streptococcus pyogenes 4333.; type: functional; procedure, shortened: as §2
Streptococcus pyogenes [15] = assay: Antibacterial activity against Streptococcus pyogenes 4851.; type: functional; procedure, shortened: as §2
Streptococcus pyogenes [16] = assay: Antibacterial activity against Streptococcus pyogenes 7029.; type: functional; procedure, shortened: as §2
[17] = tested on: Staphylococcus epidermidis; assay: Antibacterial activity against Staphylococcus epidermidis 193.; type: functional; procedure, shortened: as §2
[18] = tested on: Staphylococcus haemolyticus; assay: Antibacterial activity against Staphylococcus haemolyticus 146.; type: functional; procedure, shortened: as §2
Enterococcus faecium [19] = assay: Antibacterial activity against Enterococcus faecium 27266.; type: functional; procedure, shortened: as §2
Enterococcus faecalis [20] = assay: Antibacterial activity against Enterococcus faecalis.; type: functional; procedure, shortened: as §2
Staphylococcus aureus [21] = assay: Antibacterial activity against Staphylococcus aureus 25923.; type: functional; procedure, shortened: as §2
Streptococcus pyogenes [22] = assay: Antibacterial activity against Streptococcus pyogenes.; type: functional; procedure, shortened: as §2
[23] = tested on: Staphylococcus epidermidis; assay: Antibacterial activity against Staphylococcus epidermidis.; type: functional; procedure, shortened: as §2
Staphylococcus aureus [24] = assay: Antibacterial activity against Staphylococcus aureus QR-54.; type: functional; procedure, shortened: as §2

Row | Structure (SMILES) | MIC (Escherichia coli) [µg/mL] | MIC (Enterococcus faecium [1]) [µg/mL] | MIC (Enterococcus faecalis [2]) [µg/mL] | MIC (Enterococcus faecalis [3]) [µg/mL] | MIC (Klebsiella pneumoniae [4]) [µg/mL] | MIC (Klebsiella pneumoniae [5]) [µg/mL] | MIC (Proteus mirabilis) [µg/mL] | MIC (Proteus vulgaris) [µg/mL] | MIC (Staphylococcus aureus [6]) [µg/mL] | MIC (Staphylococcus aureus [7]) [µg/mL] | MIC (Staphylococcus aureus [8]) [µg/mL] | MIC (Staphylococcus aureus [9]) [µg/mL] | MIC (Staphylococcus aureus [10]) [µg/mL] | MIC (Staphylococcus aureus [11]) [µg/mL] | MIC [12] [µg/mL] | MIC (Streptococcus pyogenes [13]) [µg/mL] | MIC (Streptococcus pyogenes [14]) [µg/mL] | MIC (Streptococcus pyogenes [15]) [µg/mL] | MIC (Streptococcus pyogenes [16]) [µg/mL] | MIC [17] [µg/mL] | also measured
1 | COC(=O)c1c(Br)c(OC)cc(O)c1CSC[C@H](Nc1nc(-c2ccc([N+](=O)[O-])cc2)cs1)C(=O)OC | > 64 | 2 (≈ 3.27 µM) | 2 (≈ 3.27 µM) | 1 (≈ 1.63 µM) | > 64 | > 64 | > 64 | > 64 | 1 (≈ 1.63 µM) | 1 (≈ 1.63 µM) | 1 (≈ 1.63 µM) | 2 (≈ 3.27 µM) | 1 (≈ 1.63 µM) | 1 (≈ 1.63 µM) | 1 (≈ 1.63 µM) | 1 (≈ 1.63 µM) | 1 (≈ 1.63 µM) | 1 (≈ 1.63 µM) | 2 (≈ 3.27 µM) | 0.5 (≈ 0.816 µM) | IC50 (DNA topoisomerase II): 15 µg/mL (≈ 24.5 µM); IC50 (DNA topoisomerase 1): > 392 µM; MIC [18]: 1 µg/mL (≈ 1.63 µM); MIC (Enterococcus faecium [19]): 2 µg/mL (≈ 3.27 µM)
2 | COC(=O)c1c(Br)c(OC)cc(O)c1CSC[C@H](Nc1nc(-c2ccc([N+](=O)[O-])cc2)cs1)C1=NOCCO1 | > 64 | 0.5 (≈ 0.782 µM) | 0.5 (≈ 0.782 µM) | 0.5 (≈ 0.782 µM) | > 64 | > 64 | > 64 | > 64 | 0.25 (≈ 0.391 µM) | 0.25 (≈ 0.391 µM) | < 0.12 | 0.25 (≈ 0.391 µM) | 0.25 (≈ 0.391 µM) | 0.25 (≈ 0.391 µM) | < 0.12 | 0.25 (≈ 0.391 µM) | 0.25 (≈ 0.391 µM) | 0.25 (≈ 0.391 µM) | 0.5 (≈ 0.782 µM) | < 0.12 | IC50 (DNA topoisomerase II): 60 µg/mL (≈ 93.8 µM); IC50 (DNA topoisomerase 1): > 375 µM; MIC [18]: < 0.12 µg/mL; MIC (Enterococcus faecium [19]): 0.5 µg/mL (≈ 0.782 µM)
3 | COC(=O)c1c(Br)c(OC)cc(O)c1CSC[C@H](Nc1nc(-c2ccc([N+](=O)[O-])cc2)cs1)c1nc(C)no1 | > 64 | 0.5 (≈ 0.786 µM) | 0.5 (≈ 0.786 µM) | 0.25 (≈ 0.393 µM) | > 64 | > 64 | > 64 | > 64 | 0.25 (≈ 0.393 µM) | 0.25 (≈ 0.393 µM) | < 0.12 | 0.25 (≈ 0.393 µM) | 0.25 (≈ 0.393 µM) | 0.25 (≈ 0.393 µM) | 0.25 (≈ 0.393 µM) | 0.25 (≈ 0.393 µM) | < 0.12 | 0.25 (≈ 0.393 µM) | 0.5 (≈ 0.786 µM) | < 0.12 | IC50 (DNA topoisomerase II): 60 µg/mL (≈ 94.3 µM); IC50 (DNA topoisomerase 1): > 377 µM; MIC (Enterococcus faecalis [20]): 0.25 µg/mL (≈ 0.393 µM); MIC (Staphylococcus aureus [21]): 0.12 µg/mL (≈ 0.189 µM); MIC (Streptococcus pyogenes [22]): 0.12 µg/mL (≈ 0.189 µM); MIC [23]: 0.12 µg/mL (≈ 0.189 µM); MIC [18]: 0.25 µg/mL (≈ 0.393 µM); MIC (Staphylococcus aureus [24]): 0.25 µg/mL (≈ 0.393 µM); MIC (Enterococcus faecium [19]): 0.5 µg/mL (≈ 0.786 µM)
4 | COC(=O)c1c(Br)c(OC)cc(O)c1CSC[C@@H](Nc1nc(-c2ccc([N+](=O)[O-])cc2)cs1)C1=NOCCO1 | > 64 | > 64 | > 64 | > 64 | > 64 | > 64 | > 64 | > 64 | > 64 | > 64 | > 64 | > 64 | > 64 | > 64 | > 64 | > 64 | 64 (≈ 100 µM) | > 64 | > 64 | > 64 | MIC [18]: > 64 µg/mL; MIC (Enterococcus faecium [19]): > 64 µg/mL
